Experimental data published in ChEMBL document CHEMBL3856274, “Sydnone Cycloaddition Route to Pyrazole-Based Analogs of Combretastatin A4” (J Med Chem, 2016).
The source made the active and inactive calls. The rule behind the calls is not given here.

Key:
HUVEC [1] = assay: Growth inhibition of HUVEC after 72 hrs by crystal violet staining-based assay; assay type: functional; settings: Homo sapiens
Procedure, shortened: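 HUVECs at 5 × 10^3/well on gelatin-coated plates were allowed to adhere for 24 h, then given a drug concentration series in EBM (≥8 wells per concentration) for 72 h at 37 °C. Cells were fixed in 3.7% formalin and stained with 1% crystal violet, which was solubilized in 10% acetic acid and read at A590 with background correction. % growth inhibition from ≥3 independent experiments was plotted against log concentration to give GI50.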

HUVEC [2] = assay: Disruption of interphase microtubule in HUVEC assessed as change in cell morphology at 250 nM after 30 mins by DAPI staining-based immunofluorescence assay; settings: Homo sapiens
Procedure, shortened: (§1)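 HUVECs (supplemented medium, 10% FCS final, used up to 5 passages) plated on fibronectin-coated chamber slides at 2.5 × 10^4 or 5 × 10^4 cells/well. Treated with drug (dilutions in EBM from 20 mM DMSO stock) or vehicle for 30 min. Then fixed in 3.7% formalin, permeabilized in 0.1% Triton X-100, and stained for β-tubulin (antibody), F-actin (phalloidin) and nuclei (DAPI).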

SW1222 = assay: Induction of necrosis in human SW1222 cells xenografted in SCID mouse at 0.227 mmol/kg administered as single dose measured after 24 hrs by hematoxylin/eosin staining-based microscopic method; assay type: functional, cell-based
Procedure, shortened: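 SW1222 cells (5 × 10^6) injected s.c. into the rear dorsum of female SCID mice (8–12 weeks). Tumours treated at about 8 mm mean diameter with a single dose of 0.227 mmol/kg in […]/NaCl, 10 mL/kg. Tumours excised at 24 h. Necrosis scored on 5 µm H&E sections by Chalkley point counting.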

HUVEC [3] = assay: Activation of ROCK in HUVEC assessed as phosphorylation of myosin light chain at 50 to 500 nM after 15 mins by Western blot method; assay type: cell-based; settings: Homo sapiens
Procedure, shortened: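 HUVECs seeded on gelatin at 5 × 10^4 cells/well and grown 7 days without medium change. Drugs diluted in EBM from 20 mM DMSO stock and applied 15 min. Proteins extracted in LDS buffer. Western blot for dually phosphorylated MLC, with actin reprobe for loading. Band intensity given as fold-change over vehicle. Mean of 3-4 independent experiments ± SEM.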

HUVEC [4] = assay: Induction of HUVEC monolayer permeability assessed as increase in passage of FITC-dextran through cell monolayer at 50 nM preincubated for 30 mins followed by compound washout and addition of FITC-dextran for 30 mins by fluorescence assay; assay type: functional, cell-based; settings: Homo sapiens
Procedure, shortened: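 HUVECs seeded at 5 × 10^4 per fibronectin-coated 3 µm-pore insert and cultured 5 days to a confluent monolayer. Drug 50 nM for 30 min at 37 °C, then replaced with FITC-dextran (0.8 mg/mL) for 30 min. Lower-well fluorescence read at ex 488/em 525 and expressed as % of a cell-free insert. Mean of 3 independent experiments ± SEM.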

HUVEC [5] = assay: Disruption of interphase microtubule in HUVEC assessed as formation of actin stress fiber at 250 nM after 30 mins by phalloidin/DAPI staining-based immunofluorescence assay; assay type: cell-based; settings: Homo sapiens
Procedure, shortened: (§2)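 HUVECs seeded on fibronectin-coated chamber slides. Drug diluted in EBM from 20 mM DMSO stock. Exposure 250 nM for 30 min or 1 µM for 90 min. Fixed in 3.7% formalin and permeabilised in 0.1% Triton X-100. Stained for β-tubulin by antibody, F-actin by phalloidin and nuclei by DAPI, then imaged by immunofluorescence.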

HUVEC [6] = assay: Disruption of interphase microtubule in HUVEC assessed as formation of actin stress fiber at 1 uM after 90 mins by phalloidin/DAPI staining-based immunofluorescence assay; assay type: cell-based; settings: Homo sapiens; procedure, shortened: as §2
HUVEC [7] = assay: Disruption of interphase microtubule in HUVEC assessed as change in cell morphology at 1 uM after 90 mins by DAPI staining-based immunofluorescence assay; settings: Homo sapiens; procedure, shortened: as §2
[8] = Toxicity in SCID mouse; assay type: organism-based; settings: in vivo
HUVEC [9] = assay: Disruption of interphase microtubule in HUVEC assessed as formation of actin stress fiber at 250 nM preincubated for 30 mins followed by compound washout measured after 60 mins by DAPI staining-based immunofluorescence assay; assay type: cell-based; settings: Homo sapiens
Procedure, shortened: (§3)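 HUVECs on fibronectin-coated chamber slides were exposed to 250 nM drug or vehicle for 30 min at 37 °C. Cells were washed four times with serum-containing medium, incubated 30 min, washed again and incubated a further 30 min (60 min recovery). They were then fixed in 3.7% formalin, permeabilized with 0.1% Triton X-100, and stained for β-tubulin, F-actin (phalloidin) and DAPI.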

HUVEC [10] = assay: Disruption of interphase microtubule in HUVEC assessed as change in cell shape at 250 nM after 30 mins by DAPI staining-based immunofluorescence assay; settings: Homo sapiens; procedure, shortened: as §1
HUVEC [11] = assay: Disruption of interphase microtubule in HUVEC assessed as change in cell shape and morphology at 250 nM preincubated for 30 mins followed by compound washout measured after 60 mins by DAPI staining-based immunofluorescence assay; settings: Homo sapiens; procedure, shortened: as §3

## COc1ccc(/C=C\c2cc(OC)c(OC)c(OC)c2)cc1OP(=O)(O)O [FOSBRETABULIN DISODIUM]
HUVEC [1]
  GI50: 8 nM
HUVEC [2]
  Activity: Active
SW1222
  Activity: Active
HUVEC [3]
  Activity: Active
HUVEC [4]
  Activity: Active
HUVEC [5]
  Activity: Active

## COc1ccc(-c2cn[nH]c2-c2cc(OC)c(OC)c(OC)c2)cc1O
HUVEC [1]
  GI50: > 5000 nM

## COc1cc2c(c(OC)c1OC)-c1ccc(OC)c(=O)cc1[C@@H](NC(C)=O)CC2 [COLCHICINE]
HUVEC [1]
  GI50: 25 nM
HUVEC [6]
  Activity: Active
HUVEC [7]
  Activity: Active

## COc1ccc(-n2nccc2-c2cc(OC)c(OC)c(OC)c2)cc1O
HUVEC [1]
  GI50: > 750 nM

## COc1ccc(-c2[nH]ncc2-c2cc(OC)c(OC)c(OC)c2)cc1O
HUVEC [1]
  GI50: 7 nM
[8]
  MTD: > 162 mg/kg
HUVEC [2]
  Activity: Active
SW1222
  Activity: Active
HUVEC [3]
  Activity: Active
HUVEC [9]
  Activity: Active
HUVEC [10]
  Activity: Active
HUVEC [4]
  Activity: Active
HUVEC [11]
  Activity: Active

## COc1ccc(-c2c(-c3cc(OC)c(OC)c(OC)c3)cnn2C)cc1O
HUVEC [1]
  GI50: 118 nM

## COc1ccc(-c2cnn(Cc3ccccc3)c2-c2cc(OC)c(OC)c(OC)c2)cc1O
HUVEC [1]
  GI50: > 2500 nM

## COc1ccc(-c2nn(Cc3ccccc3)cc2-c2cc(OC)c(OC)c(OC)c2)cc1O
HUVEC [1]
  GI50: > 2000 nM

## COc1ccc(-c2cnn(C)c2-c2cc(OC)c(OC)c(OC)c2)cc1O
HUVEC [1]
  GI50: 68 nM

## COc1ccc(-c2nn(C)cc2-c2cc(OC)c(OC)c(OC)c2)cc1O
HUVEC [1]
  GI50: 256 nM

## COc1ccc(-c2c(-c3cc(OC)c(OC)c(OC)c3)cnn2Cc2ccccc2)cc1O
HUVEC [1]
  GI50: > 750 nM

## COc1ccc(-c2cn(C)nc2-c2cc(OC)c(OC)c(OC)c2)cc1O
HUVEC [1]
  GI50: > 5000 nM

## COc1ccc(-c2cn(Cc3ccccc3)nc2-c2cc(OC)c(OC)c(OC)c2)cc1O
HUVEC [1]
  GI50: > 5000 nM

## COc1ccc(-c2ccnn2-c2cc(OC)c(OC)c(OC)c2)cc1O
HUVEC [1]
  GI50: 28 nM
HUVEC [2]
  Activity: Active
HUVEC [10]
  Activity: Active
